# Reference: ChEMBL document CHEMBL4376814, “Novel cyclin-dependent kinase 9 (CDK9) inhibitor with suppression of cancer stemness activity against non-small-cell lung cancer” (Eur J Med Chem, 2019)
# Calls of active or inactive are those of the source. The rule behind the calls is not given here.
# Experiments:
# [1] = species on record: Homo sapiens; assay: Inhibition of recombinant full-length human JNK2alpha2 S51N mutant at 1 uM using ATF2 as substrate measured after 40 mins in presence of [gamma33P]ATP by scintillation counting method relative to control
# [2] = target: Mitogen-activated protein kinase 14 (Homo sapiens) (UniProt Q16539); assay: Inhibition of recombinant full-length human SAPK2a at 1 uM using myelin basic protein as substrate measured after 40 mins in presence of [gamma33P]ATP by scintillation counting method relative to control
# [3] = tested on: Platelet-derived growth factor receptor alpha (Homo sapiens), P16234 [D842V]; assay: Inhibition of recombinant human PDGFRalpha (550 to end residues) D842V mutant at 1 uM using GGMEDIYFEFMGGKKK as substrate measured after 40 mins in presence of [gamma33P]ATP by scintillation counting method relative to control
# [4] = tested on: NCI-H1299; assay: Inhibition of tumorsphere formation in human H1299 cells assessed as decrease in number of spheres at 0.25 to 1 uM after 2 weeks by microscopic analysis; format: functional, cell-based
# [5] = target: Ribosomal protein S6 kinase alpha-6 (Homo sapiens) (UniProt Q9UK32); assay: Inhibition of recombinant full-length human Rsk4 at 1 uM using LRRASLG as substrate measured after 40 mins in presence of [gamma33P]ATP by scintillation counting method relative to control
# [6] = target: Insulin-like growth factor 1 receptor (Homo sapiens) (UniProt P08069); assay: Inhibition of recombinant human activated IGF1R (959 to end residues) at 1 uM using KKKSPGEYVNIEFG as substrate measured after 40 mins in presence of [gamma33P]ATP by scintillation counting method relative to control
# [7] = target: Serine/threonine-protein kinase 25 (Homo sapiens) (UniProt O00506); assay: Inhibition of human STK25 (1 to 308 residues) at 1 uM using RLGRDKYKTLRQIRQ as substrate measured after 40 mins in presence of [gamma33P]ATP by scintillation counting method relative to control
# Method in brief: (§1)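 Percent inhibition of kinase activity at a single compound concentration, measured by the outsourced Eurofins KinaseProfiler panel. Values are the mean of two independent experiments.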
# [8] = tested on: A549; assay: Down regulation of CDK9 expression in human A549 cells at 0.25 to 1 uM after 24 hrs by Western blot analysis; format: functional, cell-based
# Method in brief: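 A549 and H1299 cells treated for 24 h with serial dilutions alongside a DMSO control. Protein extracts resolved and immunoblotted.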
# [9] = target: Serine/threonine-protein kinase MRCK beta (Homo sapiens) (UniProt Q9Y5S2); assay: Inhibition of recombinant human MRCKbeta (1 to 473 residues) at 1 uM using KKRNRTLTV as substrate measured after 40 mins in presence of [gamma33P]ATP by scintillation counting method relative to control
# [10] = target: Tyrosine-protein kinase JAK3 (Homo sapiens) (UniProt P52333); assay: Inhibition of recombinant human JAK3 (781 to end residues) at 1 uM using GGEEEEYFELVKKKK as substrate measured after 40 mins in presence of [gamma33P]ATP by scintillation counting method relative to control
# [11] = target: Insulin-like growth factor 1 receptor (Homo sapiens) (UniProt P08069); assay: Inhibition of recombinant human IGF1R (959 to end residues) at 1 uM using KKKSPGEYVNIEFG as substrate measured after 40 mins in presence of [gamma33P]ATP by scintillation counting method relative to control
# [12] = target: Proto-oncogene tyrosine-protein kinase receptor Ret (Homo sapiens) (UniProt P07949); assay: Inhibition of human Ret (658 to end residues) at 1 uM using KKKSPGEYVNIEFG as substrate measured after 40 mins in presence of [gamma33P]ATP by scintillation counting method relative to control; method in brief: as §1
# [13] = tested on: NCI-H1299; assay: Induction of apoptosis in human H1299 cells assessed as early apoptotic cells at 1 uM after 48 hrs by AnnexinV-FITC/PI staining-based flow cytometric analysis (reference value: 0.248%); format: functional
# [14] = tested on: A549; assay: Induction of apoptosis in human A549 cells assessed as activation of caspase 3 at 0.25 to 1 uM after 24 hrs by Western blot analysis; format: functional, cell-based
# Method in brief: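 A549 or H1299 cells exposed to the indicated concentrations for 24 h. Protein extracts then immunoblotted for apoptosis-pathway proteins (Bcl2, Bim, cleaved caspase 3).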
# [15] = target: Cyclin-dependent kinase 9 (Homo sapiens) (UniProt P50750); settings: 0.25 uM
# [16] = tested on: NCI-H1299; assay: Induction of apoptosis in human H1299 cells assessed as necrotic cells at 0.5 uM after 48 hrs by AnnexinV-FITC/PI staining-based flow cytometric analysis (reference value: 0.9%); format: functional
# [17] = target: LIM domain kinase 2 (Homo sapiens) (UniProt P53671); assay: Inhibition of recombinant human LIMK2 at 1 uM by radiometric method relative to control
# [18] = target: Dual specificity protein kinase CLK4 (Homo sapiens) (UniProt Q9HAZ1); assay: Inhibition of recombinant human CLK4 (128 to end residues) at 1 uM using YRRAAVPPSPSLSRHSSPHQS(p) EDEEE as substrate measured after 40 mins in presence of [gamma33P]ATP by scintillation counting method relative to control
# Method in brief: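 Single-point inhibition at 1 µM was measured in the Eurofins KinaseProfiler panel. Values are the mean of two independent experiments.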
# [19] = target: NT-3 growth factor receptor (Homo sapiens) (UniProt Q16288); assay: Inhibition of recombinant human TrkC (510 to end residues) at 1 uM using GEEPLYWSFPAKKK as substrate measured after 40 mins in presence of [gamma33P]ATP by scintillation counting method relative to control
# [20] = target: Fibroblast growth factor receptor 2 (Homo sapiens) (UniProt P21802); assay: Inhibition of recombinant human FGFR2 (456 to 770 residues) at 1 uM using poly(Glu, Tyr) 4:1 as substrate measured after 40 mins in presence of [gamma33P]ATP by scintillation counting method relative to control
# [21] = target: Ephrin type-A receptor 7 (Homo sapiens) (UniProt Q15375); assay: Inhibition of recombinant human EphA7 (613 to 909 residues) at 1 uM using KTFCGTPEYLAPEVRREPRILSEEEQEMFRDFDYIADWC as substrate measured after 40 mins in presence of [gamma33P]ATP by scintillation counting method relative to control
# [22] = tested on: Hepatocyte growth factor receptor (Homo sapiens), P08581 [Y1230D]; assay: Inhibition of recombinant human MET A1209G/V1290L/Y1248D mutant (974 to end residues) at 1 uM using KKKGQEEEYVFIE as substrate measured after 40 mins in presence of [gamma33P]ATP by scintillation counting method relative to control
# [23] = target: Mitogen-activated protein kinase 1 (Homo sapiens) (UniProt P28482); assay: Inhibition of recombinant full-length human MAPK1 at 1 uM using MBP as substrate measured after 40 mins in presence of [gamma33P]ATP by scintillation counting method relative to control
# [24] = tested on: NCI-H1299; assay: Downregulation of SOX2 in human H1299 cells at 0.25 to 1 uM by Western blot analysis; format: functional, cell-based
# Chain of Insulin-like growth factor 1 receptor (Homo sapiens) (P08069 31-736 limits assumed): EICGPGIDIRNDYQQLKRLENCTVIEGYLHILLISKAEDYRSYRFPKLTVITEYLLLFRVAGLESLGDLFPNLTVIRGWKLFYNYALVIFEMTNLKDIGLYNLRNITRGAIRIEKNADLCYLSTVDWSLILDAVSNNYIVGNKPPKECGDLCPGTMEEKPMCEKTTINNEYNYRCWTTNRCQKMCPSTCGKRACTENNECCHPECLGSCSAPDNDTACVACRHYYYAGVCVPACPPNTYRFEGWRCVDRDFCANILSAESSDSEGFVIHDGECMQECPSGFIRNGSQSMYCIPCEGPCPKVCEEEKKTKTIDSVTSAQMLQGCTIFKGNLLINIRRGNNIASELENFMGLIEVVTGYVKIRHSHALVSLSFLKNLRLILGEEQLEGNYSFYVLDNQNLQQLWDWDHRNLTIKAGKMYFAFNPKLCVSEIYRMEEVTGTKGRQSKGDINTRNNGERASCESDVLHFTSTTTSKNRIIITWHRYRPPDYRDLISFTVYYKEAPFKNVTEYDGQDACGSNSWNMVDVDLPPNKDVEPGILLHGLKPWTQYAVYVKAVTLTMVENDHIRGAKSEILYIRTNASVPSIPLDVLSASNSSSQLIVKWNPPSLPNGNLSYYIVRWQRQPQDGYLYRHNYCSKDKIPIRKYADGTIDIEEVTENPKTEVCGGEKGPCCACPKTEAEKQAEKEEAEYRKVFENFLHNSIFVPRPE
# Chain of Insulin-like growth factor 1 receptor (Homo sapiens) (P08069 741-1367 limits assumed): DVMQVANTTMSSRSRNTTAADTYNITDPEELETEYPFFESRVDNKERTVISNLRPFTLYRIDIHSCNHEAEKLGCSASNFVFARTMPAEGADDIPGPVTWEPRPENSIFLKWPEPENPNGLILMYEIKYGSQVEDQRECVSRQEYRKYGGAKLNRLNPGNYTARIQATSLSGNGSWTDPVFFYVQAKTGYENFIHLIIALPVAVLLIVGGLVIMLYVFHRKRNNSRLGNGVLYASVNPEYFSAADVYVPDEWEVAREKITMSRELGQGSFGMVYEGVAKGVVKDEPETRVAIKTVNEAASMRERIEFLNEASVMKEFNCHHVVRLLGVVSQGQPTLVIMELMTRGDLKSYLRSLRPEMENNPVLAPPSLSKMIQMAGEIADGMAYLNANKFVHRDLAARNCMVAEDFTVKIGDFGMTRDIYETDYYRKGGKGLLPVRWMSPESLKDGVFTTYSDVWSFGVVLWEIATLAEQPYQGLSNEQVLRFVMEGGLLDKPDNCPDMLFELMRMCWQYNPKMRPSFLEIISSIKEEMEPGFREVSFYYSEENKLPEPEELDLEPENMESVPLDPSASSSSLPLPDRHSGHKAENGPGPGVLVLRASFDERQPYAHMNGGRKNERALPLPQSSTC
# Chain of LIM domain kinase 2 (Homo sapiens) (P53671 whole entry, looked up, the tested form may be a part): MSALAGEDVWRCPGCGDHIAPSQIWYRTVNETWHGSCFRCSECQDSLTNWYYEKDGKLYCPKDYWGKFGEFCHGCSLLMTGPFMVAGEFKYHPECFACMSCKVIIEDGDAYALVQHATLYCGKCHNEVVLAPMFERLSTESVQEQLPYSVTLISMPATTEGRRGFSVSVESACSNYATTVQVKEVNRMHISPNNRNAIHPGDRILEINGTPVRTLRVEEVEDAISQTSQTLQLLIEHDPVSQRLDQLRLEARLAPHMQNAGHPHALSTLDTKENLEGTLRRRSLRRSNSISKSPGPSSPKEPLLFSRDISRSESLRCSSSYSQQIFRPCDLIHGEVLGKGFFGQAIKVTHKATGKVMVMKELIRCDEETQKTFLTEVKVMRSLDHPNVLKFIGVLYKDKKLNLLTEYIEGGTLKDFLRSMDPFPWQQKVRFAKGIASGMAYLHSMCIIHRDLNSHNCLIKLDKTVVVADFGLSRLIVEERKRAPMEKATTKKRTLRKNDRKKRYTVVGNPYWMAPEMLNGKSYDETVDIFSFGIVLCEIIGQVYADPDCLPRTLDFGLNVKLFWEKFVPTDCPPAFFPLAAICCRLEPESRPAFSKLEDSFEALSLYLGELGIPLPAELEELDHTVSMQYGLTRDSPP
# Chain of Ephrin type-A receptor 7 (Homo sapiens) (Q15375 28-998 limits assumed): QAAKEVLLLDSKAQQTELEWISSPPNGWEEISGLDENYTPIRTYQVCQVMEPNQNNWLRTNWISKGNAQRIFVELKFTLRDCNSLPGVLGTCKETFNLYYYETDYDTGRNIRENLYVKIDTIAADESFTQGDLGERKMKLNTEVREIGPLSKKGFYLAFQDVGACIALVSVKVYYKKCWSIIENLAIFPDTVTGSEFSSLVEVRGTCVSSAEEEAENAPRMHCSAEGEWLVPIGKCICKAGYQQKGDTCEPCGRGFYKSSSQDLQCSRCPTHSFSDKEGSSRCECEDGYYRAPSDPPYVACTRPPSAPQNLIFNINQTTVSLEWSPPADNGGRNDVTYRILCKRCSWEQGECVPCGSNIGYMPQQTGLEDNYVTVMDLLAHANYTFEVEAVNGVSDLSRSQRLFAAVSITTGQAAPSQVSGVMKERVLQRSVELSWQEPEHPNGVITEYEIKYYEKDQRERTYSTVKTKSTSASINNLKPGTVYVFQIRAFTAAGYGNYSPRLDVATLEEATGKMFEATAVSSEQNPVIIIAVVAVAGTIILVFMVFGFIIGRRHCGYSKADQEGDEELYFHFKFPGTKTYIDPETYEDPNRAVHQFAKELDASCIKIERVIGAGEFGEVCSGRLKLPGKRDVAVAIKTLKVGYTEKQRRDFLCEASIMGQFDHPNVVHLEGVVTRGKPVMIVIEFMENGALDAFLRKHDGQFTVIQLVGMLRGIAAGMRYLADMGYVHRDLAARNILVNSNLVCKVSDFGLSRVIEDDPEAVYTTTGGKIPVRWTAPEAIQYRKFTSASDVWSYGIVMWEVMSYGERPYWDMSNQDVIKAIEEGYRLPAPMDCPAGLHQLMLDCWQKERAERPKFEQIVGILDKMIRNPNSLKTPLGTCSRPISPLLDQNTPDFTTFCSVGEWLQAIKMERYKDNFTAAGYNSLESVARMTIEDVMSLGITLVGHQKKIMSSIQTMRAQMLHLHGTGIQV
# Chain of Ribosomal protein S6 kinase alpha-6 (Homo sapiens) (Q9UK32 whole entry): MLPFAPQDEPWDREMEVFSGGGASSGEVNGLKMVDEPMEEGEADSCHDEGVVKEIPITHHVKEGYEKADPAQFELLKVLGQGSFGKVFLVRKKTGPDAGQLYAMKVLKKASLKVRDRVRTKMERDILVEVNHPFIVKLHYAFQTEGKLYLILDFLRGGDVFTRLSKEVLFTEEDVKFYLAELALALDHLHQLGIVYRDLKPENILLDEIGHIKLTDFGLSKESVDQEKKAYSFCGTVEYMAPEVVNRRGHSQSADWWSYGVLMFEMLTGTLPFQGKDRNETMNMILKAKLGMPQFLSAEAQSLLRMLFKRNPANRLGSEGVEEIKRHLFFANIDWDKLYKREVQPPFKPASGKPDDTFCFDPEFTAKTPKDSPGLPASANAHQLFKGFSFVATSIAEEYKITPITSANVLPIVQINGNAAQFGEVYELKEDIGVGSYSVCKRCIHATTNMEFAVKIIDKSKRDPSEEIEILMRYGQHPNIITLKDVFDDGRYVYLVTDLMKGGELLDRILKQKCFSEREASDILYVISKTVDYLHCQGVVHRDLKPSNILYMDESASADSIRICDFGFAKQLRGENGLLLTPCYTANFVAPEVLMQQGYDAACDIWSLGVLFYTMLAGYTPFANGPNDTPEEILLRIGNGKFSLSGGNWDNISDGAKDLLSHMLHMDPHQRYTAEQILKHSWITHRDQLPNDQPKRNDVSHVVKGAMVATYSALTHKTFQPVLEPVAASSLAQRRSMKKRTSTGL
# Chain of Fibroblast growth factor receptor 2 (Homo sapiens) (P21802 22-821 limits assumed): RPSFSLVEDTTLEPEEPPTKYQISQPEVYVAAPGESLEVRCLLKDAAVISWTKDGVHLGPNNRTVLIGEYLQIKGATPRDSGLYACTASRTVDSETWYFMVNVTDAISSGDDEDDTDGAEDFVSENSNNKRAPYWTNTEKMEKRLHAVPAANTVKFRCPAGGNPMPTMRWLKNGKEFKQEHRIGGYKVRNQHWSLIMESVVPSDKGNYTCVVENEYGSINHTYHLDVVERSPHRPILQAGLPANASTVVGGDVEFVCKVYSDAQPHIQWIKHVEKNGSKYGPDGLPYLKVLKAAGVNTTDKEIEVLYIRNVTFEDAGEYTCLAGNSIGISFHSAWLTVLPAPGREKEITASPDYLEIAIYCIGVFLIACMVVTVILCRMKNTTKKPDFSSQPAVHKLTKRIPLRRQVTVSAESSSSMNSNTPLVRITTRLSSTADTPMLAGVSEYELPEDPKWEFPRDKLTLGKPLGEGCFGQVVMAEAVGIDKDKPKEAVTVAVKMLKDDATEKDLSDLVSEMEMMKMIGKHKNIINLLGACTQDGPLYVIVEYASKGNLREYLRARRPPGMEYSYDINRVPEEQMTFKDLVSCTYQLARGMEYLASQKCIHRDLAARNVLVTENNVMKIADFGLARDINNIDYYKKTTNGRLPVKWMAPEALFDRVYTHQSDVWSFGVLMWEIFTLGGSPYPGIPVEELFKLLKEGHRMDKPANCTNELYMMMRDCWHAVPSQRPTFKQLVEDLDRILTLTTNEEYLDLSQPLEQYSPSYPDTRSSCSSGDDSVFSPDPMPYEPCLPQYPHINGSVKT
# Chain of Serine/threonine-protein kinase 25 (Homo sapiens) (O00506 whole entry, looked up, the tested form may be a part): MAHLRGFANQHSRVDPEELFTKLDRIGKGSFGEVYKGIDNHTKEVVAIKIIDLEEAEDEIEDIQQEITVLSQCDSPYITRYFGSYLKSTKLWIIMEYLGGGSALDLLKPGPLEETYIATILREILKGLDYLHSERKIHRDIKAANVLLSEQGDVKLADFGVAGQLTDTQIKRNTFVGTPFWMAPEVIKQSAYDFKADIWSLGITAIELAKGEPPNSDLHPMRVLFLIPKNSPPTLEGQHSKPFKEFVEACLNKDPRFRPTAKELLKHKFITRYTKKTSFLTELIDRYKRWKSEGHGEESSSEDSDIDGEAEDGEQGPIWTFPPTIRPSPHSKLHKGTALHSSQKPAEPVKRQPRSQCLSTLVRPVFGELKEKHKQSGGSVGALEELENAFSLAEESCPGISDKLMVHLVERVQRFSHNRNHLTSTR
compound,measurement,setting,value
CN(C)C(=O)c1cc2cnc(Nc3ccc(NC(=O)CCCCCCCN=C=S)cc3)nc2n1C1CCCC1,inhibition,[1],40%
same,inhibition,[2],20%
same,inhibition,[3],44%
same,inhibition,[4],Active
same,inhibition,[5],38%
same,inhibition,[6],0%
same,inhibition,[7],-2%
same,Activity,[8],inactive
same,inhibition,[9],7%
same,inhibition,[10],83%
same,inhibition,[11],-10%
same,inhibition,[12],55%
same,Activity,[13],2.28%
same,Activity,[14],Active
same,inhibition,[15],Active
same,Activity,[16],1.11%
same,inhibition,[17],13%
same,inhibition,[18],1%
same,inhibition,[19],80%
same,inhibition,[20],27%
same,inhibition,[21],6%
same,inhibition,[22],68%
same,inhibition,[23],3%
same,Activity,[24],Active
